Key:
[1] = molecular target: T1, Amine oxidase [flavin-containing] B (Homo sapiens, UniProt P27338)
T1 sequence (P27338 whole entry): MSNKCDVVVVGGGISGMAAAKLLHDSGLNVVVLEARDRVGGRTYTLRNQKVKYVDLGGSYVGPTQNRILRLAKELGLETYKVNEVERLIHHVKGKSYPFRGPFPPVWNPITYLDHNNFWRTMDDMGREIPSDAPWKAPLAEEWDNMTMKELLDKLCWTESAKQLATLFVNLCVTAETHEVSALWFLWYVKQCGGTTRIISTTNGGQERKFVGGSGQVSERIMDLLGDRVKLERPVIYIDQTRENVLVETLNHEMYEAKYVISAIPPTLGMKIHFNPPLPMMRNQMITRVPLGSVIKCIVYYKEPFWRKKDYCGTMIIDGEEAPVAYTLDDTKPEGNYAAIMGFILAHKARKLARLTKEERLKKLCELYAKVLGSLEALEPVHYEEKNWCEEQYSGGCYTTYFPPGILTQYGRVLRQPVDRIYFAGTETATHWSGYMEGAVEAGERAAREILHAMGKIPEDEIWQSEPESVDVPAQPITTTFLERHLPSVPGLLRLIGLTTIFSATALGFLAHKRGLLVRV

Homo sapiens = species: Homo sapiens; experiment: Selectivity, ratio of IC50 for human recombinant MAOA to human recombinant MAOB
[2] = molecular target: T2, Amine oxidase [flavin-containing] A (Homo sapiens, UniProt P21397); experiment: Inhibition of human recombinant MAOA
T2 sequence (P21397 whole entry): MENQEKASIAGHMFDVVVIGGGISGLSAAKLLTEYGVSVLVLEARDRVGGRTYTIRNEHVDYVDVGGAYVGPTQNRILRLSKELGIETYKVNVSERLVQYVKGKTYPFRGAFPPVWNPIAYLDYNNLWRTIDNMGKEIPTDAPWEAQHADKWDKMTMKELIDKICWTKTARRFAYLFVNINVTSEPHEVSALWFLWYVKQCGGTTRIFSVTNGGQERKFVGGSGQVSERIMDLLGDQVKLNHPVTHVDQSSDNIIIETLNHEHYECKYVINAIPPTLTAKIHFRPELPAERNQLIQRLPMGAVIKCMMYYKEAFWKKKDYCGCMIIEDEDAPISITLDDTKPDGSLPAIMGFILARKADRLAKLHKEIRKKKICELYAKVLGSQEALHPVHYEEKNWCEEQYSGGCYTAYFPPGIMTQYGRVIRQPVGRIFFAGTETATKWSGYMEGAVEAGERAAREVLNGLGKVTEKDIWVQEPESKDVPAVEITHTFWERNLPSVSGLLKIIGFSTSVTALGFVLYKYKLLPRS

[3] = molecular target: T1, Amine oxidase [flavin-containing] B; experiment: Inhibition of human recombinant MAOB at 1 mM; details: 1000 µM
Outline: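 Recombinant hMAO-A or hMAO-B in microsomes from baculovirus-infected BTI-TN-5B1-4 insect cells, amounts set to oxidize 165 pmol p-tyramine/min in controls. Preincubated with test drug in 0.05 M sodium phosphate pH 7.4, 15 min, 37 °C. Reaction started with Amplex Red, 1 U/mL HRP and 1 mM p-tyramine (final). […] Selectivity = IC50(MAO-A)/IC50(MAO-B).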

Row | SMILES | IC50 [1] | Ratio IC50 (Homo sapiens) | IC50 [2] | inhibition (INH) [3]
1 | NC(=S)N1N=C(c2ccccc2)CC1c1ccccc1 (centres undefined) | 48.3 µM | > 2.1 |  | 
2 | NC(=S)N1N=C(c2ccccc2)CC1c1ccco1 (centres undefined) | 32.5 µM | 1.7 | 54.7 µM | 
3 | NC(=S)N1N=C(c2ccc[nH]2)CC1c1ccco1 (centres undefined) | 69.4 µM | > 1.4 |  | 
4 | O=C(NCCN1CCOCC1)c1ccc(Cl)cc1 [MOCLOBEMIDE] |  |  |  | Not Active
5 | NC(=S)N1N=C(c2cccs2)CC1c1ccc[nH]1 (centres undefined) | 33.3 µM | 2.1 | 70 µM | 
6 | Cc1ccc(C2CC(c3ccco3)=NN2C(N)=S)cc1 (centres undefined) | 54.5 µM | 1.2 | 65.8 µM | 

Source: ChEMBL document CHEMBL1153747, “Synthesis and inhibitory activity against human monoamine oxidase of N1-thiocarbamoyl-3,5-di(hetero)aryl-4,5-dihydro-(1H)-pyrazole derivatives” (Eur J Med Chem, 2010)
